From ChEMBL document CHEMBL1139340, “Synthesis, radiosynthesis, and biological evaluation of carbon-11 and fluorine-18 labeled reboxetine analogues: potential positron emission tomography radioligands for in vivo imaging of the norepinephrine transporter” (J Med Chem, 2009) come the findings set out here.

The nature of data set [1]: Lipophilicity, log P at pH 7.4. It counts as physicochemical. The note with it: buffer. An outline of the steps:
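Radiotracer (~5–10 μCi) in 2 mL 1-octanol plus 2 mL 0.02 M sodium phosphate buffer, pH 7.4. Vortexed 10 min at room temperature, centrifuged 5 min. 0.5 mL of each layer gamma-counted and decay corrected. log P = log(octanol counts/buffer counts), done three times and averaged.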

The species named for data set [2] is Homo sapiens. Put plainly: Selectivity for human NET over human DAT. In outline: (§1)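 Competition binding in stably transfected cells expressing human transporters: NET vs [3H]nisoxetine and SERT vs [3H]citalopram in HEK-293 cells; DAT vs [125I]RTI-55 in canine kidney cells. Ki as geometric mean of at least three experiments in triplicate; selectivity as ratio of SERT or DAT Ki to NET Ki.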

For data set [3], the target named is Sodium-dependent noradrenaline transporter (Homo sapiens, UniProt P23975). Briefly: Displacement of [3H]nisoxetine from human NET receptor expressed in HEK293 cells. Type of data set: cell-based. Background: Displacement assays read how much labelled ligand stays bound in the presence of the test substance.
For data set [4], the target named is Sodium-dependent dopamine transporter (Homo sapiens, UniProt Q01959). Briefly: Displacement of [125I]RTI-55 from human DAT receptor expressed in canine kidney cells. Type of data set: cell-based. An outline of the steps:
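Competition binding against [¹²⁵I]RTI-55 in canine kidney cells stably transfected with human DAT. Ki in nM, geometric mean ± SD of at least three separate experiments, each run in triplicate.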

Data set [5] concerns the target Sodium-dependent serotonin transporter (Homo sapiens, UniProt P31645). Briefly: Displacement of [3H]citalopram from human SERT receptor expressed in HEK293 cells. Type of data set: cell-based. An outline of the steps:
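Competition binding against [³H]citalopram in HEK-293 cells stably transfected with human SERT. Ki in nM, geometric mean ± SD of at least three separate experiments, each run in triplicate.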

The species named for data set [6] is Homo sapiens. Put plainly: Selectivity for human NET over human SERT. An outline of the steps: as §1
Data set [7] is described as follows: Ratio of drug uptake in pons to caudate of anesthetized rhesus monkey at 15 to 20 mCi pretreated with 0.125 mg/kg desipramine by microPET. The note with it: in vivo. The arrangement: dose 0.125 mg/kg. It counts as ADME, organism-based, Macaca mulatta. In outline: (§2)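 Anesthetized adult male rhesus monkeys imaged on a microPET P4 system after injection of 15–20 mCi of the 11C-labeled radioligand. Desipramine was given 40 min before radiotracer injection. Emission data were collected continuously for 125 min and binned. ROIs were drawn manually on anatomical landmarks in the reconstructed images. The ratio of region-of-interest to caudate uptake was taken from time-activity curves at 85 min postinjection.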

The nature of data set [8]: Ratio of drug uptake in thalamus to caudate of anesthetized rhesus monkey at 15 to 20 mCi after 85 mins postinjection by microPET. It counts as ADME, organism-based, Macaca mulatta. The settings on record: in vivo. An outline of the steps:
(§3)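 Anesthetized adult male rhesus monkeys scanned on a microPET P4 after 15–20 mCi of the 11C radioligand; emission collected continuously for 125 min, binned, time-activity curves from manually drawn anatomical ROIs; regional uptake divided by caudate uptake (caudate as NET-poor reference) at 85 min postinjection, at baseline.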

The nature of data set [9]: Ratio of drug uptake in pons to caudate of awaken rhesus monkey at 15 to 20 mCi after by PET method. Type of data set: ADME, Macaca mulatta. The settings on record: in vivo. In outline:
(§4)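 Awake rhesus monkeys imaged on a high-resolution research tomograph (HRRT) for 120 min after radioligand injection; images coregistered with composite MRI to define regions; time-activity curves generated and highest ratio of regional uptake to caudate uptake taken.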

Data set [10] is described as follows: Ratio of drug uptake in cerebellum to caudate of awaken rhesus monkey at 15 to 20 mCi after by PET method. Type of data set: ADME, tissue-based, Macaca mulatta. The note with it: in vivo. In outline: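 Awake rhesus monkeys imaged on a high-resolution research tomograph for 120 min after injection of the ¹¹C tracer. Images coregistered with composite MRI to define regions of interest. Highest cerebellum-to-caudate uptake ratio read from the time-activity curves.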

The nature of data set [11]: Ratio of drug uptake in midbrain to caudate of anesthetized rhesus monkey at 15 to 20 mCi pretreated with 0.125 mg/kg desipramine by microPET. Type of data set: ADME, organism-based, Macaca mulatta. The arrangement: dose 0.125 mg/kg. The settings on record: in vivo. In outline:
as §2

Data set [12] is described as follows: Ratio of drug uptake in midbrain to caudate of awaken rhesus monkey at 15 to 20 mCi after by PET method. It counts as ADME, Macaca mulatta. The settings on record: in vivo. An outline of the steps:
as §4

A short description of data set [13]: Ratio of drug uptake in pons to caudate of anesthetized rhesus monkey at 15 to 20 mCi after 85 mins postinjection by microPET. It counts as ADME, organism-based, Macaca mulatta. The settings on record: in vivo. An outline of the steps:
as §3

Data set [14] is described as follows: Ratio of drug uptake in cerebellum to caudate of anesthetized rhesus monkey at 15 to 20 mCi after 85 mins postinjection by microPET. It counts as ADME, organism-based, Macaca mulatta. The note with it: in vivo. In outline: (§5)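 Anesthetized adult male rhesus monkeys given 15–20 mCi of the ¹¹C tracer, alone or after desipramine (0.125 or 0.25 mg/kg) 40 min beforehand. MicroPET emission collected continuously for 125 min and binned. ROIs drawn manually on anatomical landmarks to give time-activity curves. Region-to-caudate uptake ratio taken at 85 min postinjection.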

Data set [15] in a line: Ratio of drug uptake in midbrain to caudate of anesthetized rhesus monkey at 15 to 20 mCi after 85 mins postinjection by microPET. It counts as ADME, organism-based, Macaca mulatta. The note with it: in vivo. An outline of the steps: as §5
The nature of data set [16]: Ratio of drug uptake in thalamus to caudate of anesthetized rhesus monkey at 15 to 20 mCi pretreated with 0.125 mg/kg desipramine by microPET. Type of data set: ADME, organism-based, Macaca mulatta. The arrangement: dose 0.125 mg/kg. The settings on record: in vivo. An outline of the steps:
as §2

Data set [17] in a line: Ratio of drug uptake in thalamus to caudate of awaken rhesus monkey at 15 to 20 mCi after by PET method. The settings on record: in vivo. It counts as ADME, Macaca mulatta. In outline:
as §4

Data set [18] in a line: Ratio of drug uptake in cerebellum to caudate of anesthetized rhesus monkey at 15 to 20 mCi pretreated with 0.125 mg/kg desipramine by microPET. Type of data set: ADME, organism-based, Macaca mulatta. The arrangement: dose 0.125 mg/kg. The note with it: in vivo. In outline:
as §2

Broadly, the logD is the decadic logarithm of the distribution of all forms, ionised or not, between an organic phase and buffer at a given pH. As a reminder, the Ki is a measure of affinity in units of concentration, obtained from inhibition or displacement.

Chain of Sodium-dependent dopamine transporter (Q01959 whole entry): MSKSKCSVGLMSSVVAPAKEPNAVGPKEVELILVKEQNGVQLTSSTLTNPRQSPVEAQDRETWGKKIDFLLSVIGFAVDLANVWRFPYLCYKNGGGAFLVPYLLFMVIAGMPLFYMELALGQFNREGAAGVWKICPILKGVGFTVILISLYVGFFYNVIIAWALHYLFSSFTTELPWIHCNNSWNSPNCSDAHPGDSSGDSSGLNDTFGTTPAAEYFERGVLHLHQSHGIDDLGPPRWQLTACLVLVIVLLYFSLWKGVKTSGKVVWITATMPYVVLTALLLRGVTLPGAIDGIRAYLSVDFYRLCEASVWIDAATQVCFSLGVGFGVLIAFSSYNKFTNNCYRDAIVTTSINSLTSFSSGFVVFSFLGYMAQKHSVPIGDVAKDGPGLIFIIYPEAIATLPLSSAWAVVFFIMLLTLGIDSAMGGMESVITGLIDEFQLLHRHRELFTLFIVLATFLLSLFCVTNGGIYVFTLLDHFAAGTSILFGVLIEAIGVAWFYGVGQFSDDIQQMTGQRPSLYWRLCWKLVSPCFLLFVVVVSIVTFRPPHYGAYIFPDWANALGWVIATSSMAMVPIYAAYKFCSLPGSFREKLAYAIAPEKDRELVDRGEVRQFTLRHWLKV
Chain of Sodium-dependent serotonin transporter (P31645 whole entry): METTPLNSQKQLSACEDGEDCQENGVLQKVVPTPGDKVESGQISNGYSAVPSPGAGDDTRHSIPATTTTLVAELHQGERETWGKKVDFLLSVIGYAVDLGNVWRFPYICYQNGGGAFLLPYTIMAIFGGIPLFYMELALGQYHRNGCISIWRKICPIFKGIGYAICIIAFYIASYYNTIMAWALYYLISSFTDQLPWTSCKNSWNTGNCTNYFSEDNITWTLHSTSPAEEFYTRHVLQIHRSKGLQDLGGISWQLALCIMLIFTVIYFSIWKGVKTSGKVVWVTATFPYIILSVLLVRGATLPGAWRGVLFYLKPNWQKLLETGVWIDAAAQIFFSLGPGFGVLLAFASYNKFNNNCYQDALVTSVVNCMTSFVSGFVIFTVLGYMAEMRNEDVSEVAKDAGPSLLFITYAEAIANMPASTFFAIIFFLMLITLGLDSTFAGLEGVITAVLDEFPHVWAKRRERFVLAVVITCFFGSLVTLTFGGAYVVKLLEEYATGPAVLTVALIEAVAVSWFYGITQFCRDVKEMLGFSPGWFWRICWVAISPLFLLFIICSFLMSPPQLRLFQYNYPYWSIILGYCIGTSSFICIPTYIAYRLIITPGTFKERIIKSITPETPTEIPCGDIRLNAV
Chain of Sodium-dependent noradrenaline transporter (P23975 whole entry): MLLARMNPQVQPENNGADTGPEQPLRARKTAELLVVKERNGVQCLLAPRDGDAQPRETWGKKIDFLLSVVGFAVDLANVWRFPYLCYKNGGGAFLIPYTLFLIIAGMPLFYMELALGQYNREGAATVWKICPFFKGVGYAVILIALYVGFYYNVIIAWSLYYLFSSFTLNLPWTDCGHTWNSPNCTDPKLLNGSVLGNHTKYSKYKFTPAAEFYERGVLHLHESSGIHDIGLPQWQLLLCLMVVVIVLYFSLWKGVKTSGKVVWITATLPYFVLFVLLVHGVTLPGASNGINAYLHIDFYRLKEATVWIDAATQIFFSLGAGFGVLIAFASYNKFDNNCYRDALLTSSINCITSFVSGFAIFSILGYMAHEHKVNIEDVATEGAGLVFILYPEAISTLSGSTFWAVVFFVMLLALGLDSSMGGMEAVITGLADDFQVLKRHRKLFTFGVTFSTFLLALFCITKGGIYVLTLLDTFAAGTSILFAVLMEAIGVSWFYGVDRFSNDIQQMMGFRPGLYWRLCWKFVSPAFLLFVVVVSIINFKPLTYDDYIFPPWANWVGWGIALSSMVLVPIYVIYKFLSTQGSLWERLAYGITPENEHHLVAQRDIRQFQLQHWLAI

`FCCc1ccccc1O[C@@H](c1ccccc1)[C@@H]1CNCCO1` gave a logD in [1] of 2. Also, the figures for the Ratio Ki in data set [2] and in [6] were above 2000 and 137, respectively. Further, the Ki in data set [3] was 3.14 nM; in [4], above 6000 nM; in data set [5] it was 430 nM.
For the molecule `[11CH3]c1ccccc1S[C@@H](c1ccccc1)[C@@H]1CNCCO1`, the Ratio is 0.98 in [7]; 1.34 in data set [8]; 1 in [9]; 0.95 in data set [10]; 1.09 in data set [11]; 1 in data set [12]. Moreover, the Ratio in data set [13] was found to be 1.27; in data set [14] it was 1.05; in [15] it was 1.33; in data set [16], 1.02; in [17] it was 1.15; in data set [18], 0.81.
